Experimental data as given in ChEMBL document CHEMBL3244172, “Easily hydrolyzable, water-soluble derivatives of (+/-)-alpha-5-[1-(indol-3-yl)ethyl]-2-methylamino-delta2-thiazoline-4-one, a novel antiviral compound” (J Med Chem, 1979).
Active and inactive are the calls of the source. The calls are words filed in the database; no cut-off is given here.

Experiments:
[1] = Solubility in water; type: physicochemical; conditions: buffer
[2] = Stability in unbuffered aqueous solutions at pH >6 assessed as compound hydrolysis; type: physicochemical; conditions: unbuffered aqueous solution
[3] = Stability in unbuffered aqueous solutions at pH >6 assessed as compound decarboxylation; type: physicochemical
[4] = system: Influenza A virus; assay: Antiviral activity against Influenza A virus Port Chalmers/1/73 (H3N2) infected in MDCK cells assessed as plaque reduction up to 100 ug/ml after 3 days by agar diffusion method; type: functional, organism-based
Procedure, shortened: (§1)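 Plaque reduction: varying compound concentrations were put in the agar overlay above infected monolayers. Coxsackie B1/HeLa was incubated 42 h at 37 °C; influenza/MDCK 3 days at 33 °C. PDD50 is the lowest concentration giving ≥50% fewer plaques than untreated controls.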

[5] = system: MDCK; assay: Cytotoxicity against MDCK cells infected with Influenza A virus Port Chalmers/1/73 (H3N2) up to 100 ug/ml after 3 days by carbol fuchsin staining-based assay; type: cell-based, Canis lupus familiaris; conditions: dog, 72 h
Procedure, shortened: (§2)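 MDCK monolayers infected with influenza had compound in the agar overlay and were incubated 3 days at 33 °C. Monolayers were stained with carbol fuchsin or neutral red. MCC is the lowest concentration causing morphological cell abnormalities.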

[6] = system: HeLa; assay: Cytotoxicity against human HeLa cells infected with Coxsackievirus B1 up to 100 ug/ml after 42 hrs by carbol fuchsin staining-based assay; type: cell-based
Procedure, shortened: (§3)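 HeLa monolayers infected with Coxsackie B1 under an agar overlay holding varying compound concentrations, incubated 37 °C, 42 h. Monolayers stained with carbol fuchsin or neutral red. MCC is the lowest concentration causing morphological abnormalities.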

[7] = system: Coxsackievirus B1; assay: Antiviral activity against Coxsackievirus B1 infected in human HeLa cells assessed as plaque reduction up to 100 ug/ml after 42 hrs by agar diffusion method; type: functional, organism-based
Procedure, shortened: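 Compound mixed at varying concentrations into the agar overlay above Coxsackie B1-infected HeLa monolayers. Incubated 37 °C for 42 h. PDD50 is the lowest concentration giving ≥50% fewer plaques than untreated controls.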

[8] = Stability in aqueous solutions at neutral pH; type: physicochemical; conditions: buffer
[9] = system: Coxsackievirus B1; assay: Antiviral activity against Coxsackievirus B1 infected in human HeLa cells assessed as plaque reduction after 42 hrs by agar diffusion method; type: functional; procedure, shortened: as §1
[10] = system: Influenza A virus; assay: Antiviral activity against Influenza A virus Port Chalmers/1/73 (H3N2) infected in MDCK cells assessed as plaque reduction after 3 days by agar diffusion method; type: functional; procedure, shortened: as §1
[11] = system: Influenza A virus; assay: Antiviral activity against Influenza A virus Port Chalmers/1/73 (H3N2) infected in MDCK cells at 1 mg/ml by agar diffusion method; type: functional; conditions: read-out: DIZ
Procedure, shortened: (§4)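 Agar diffusion: compounds were diluted to 1 mg/mL in Eagle's MEM from stocks of 10 mg/mL in water or 100 mg/mL in DMSO. 0.02 mL went into 6 mm wells cut in the agar overlay above infected monolayers (influenza in MDCK, Coxsackie B1 in HeLa). Read-out was the diameter (mm) of the plaque-free inhibition zone around each well.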

[12] = system: Coxsackievirus B1; assay: Antiviral activity against Coxsackievirus B1 infected in human HeLa cells at 1 mg/ml by agar diffusion method; type: functional; conditions: Enterovirus B; read-out: DIZ; procedure, shortened: as §4
[13] = Cytotoxicity against human HeLa cells infected with Coxsackievirus B1 after 42 hrs by carbol fuchsin staining-based assay; type: cell-based; procedure, shortened: as §3
[14] = Cytotoxicity against MDCK cells infected with Influenza A virus Port Chalmers/1/73 (H3N2) after 3 days by carbol fuchsin staining-based assay; type: cell-based, Canis lupus familiaris; conditions: dog; procedure, shortened: as §2
[15] = system: Influenza A virus; assay: Antiviral activity against Influenza A virus Port Chalmers/1/73 (H3N2) infected in ferret assessed as serum antibody response to virus infection at 16 mg/kg administered intranasally 7 times on day 0 and 9 times on day 1 to day 3 by serum antibody response test relative to untreated control; type: functional, organism-based; set-up: dose 16 mg/kg
Procedure, shortened: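 Dosing was as in the other ferret groups: infected ferrets, hourly intranasal 0.2 mL of 50 mg/mL in water, 7 doses on day 0 and 9 on days +1 to +3. Blood was taken by cardiac puncture under Penthrane/N2O/O2 before and 10 days after infection. Sera were KIO4-treated to remove nonspecific inhibitors, then tested by hemagglutination inhibition against the infecting virus.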

Row | SMILES | PDD50 [9] | PDD50 [10] | zone of inhibition at 1000 µg/mL [11] | zone of inhibition at 1000 µg/mL [12] | MCC at 42 h [13] | MCC at 72 h [14] | other results
1 | CNC1=NC(=O)C(C(C)c2cn(C(=O)OC(C)CN(C)C)c3ccccc23)S1.Cl (racemic) | – | – | – | – | – | – | solubility [1]: soluble; Stability [2]: Unstable; Stability [3]: Unstable
2 | CNC1=NC(=O)C(C(C)c2cn(C(=O)CCC(=O)OC)c3ccccc23)S1 (racemic) | – | – | – | – | – | – | Activity [4]: inactive; Activity [5]: Non-toxic; Activity [6]: Non-toxic; Activity [7]: inactive
3 | CNC1=NC(=O)C(C(C)c2cn(C(=O)c3ccccc3C(=O)O)c3ccccc23)S1 (racemic) [listing 1 of 2 here] | – | – | – | – | – | – | Activity [4]: inactive; Activity [7]: inactive
4 | CNC1=NC(=O)C(C(C)c2cn(C(=O)CCC(=O)[O-])c3ccccc23)S1.[Na+] (racemic) | – | – | – | – | – | – | solubility [1]: soluble; Stability [8]: Stable
5 | CNC1=NC(=O)C(C(C)c2cn(C(=O)OCC(C)(C)N3CCOCC3)c3ccccc23)S1.Cl (racemic) | – | – | – | – | – | – | solubility [1]: soluble; Stability [2]: Unstable; Stability [3]: Unstable
6 | CNC1=NC(=O)C(C(C)c2cn(C(C)=O)c3ccccc23)S1 (racemic) | – | – | – | – | – | – | Activity [4]: inactive; Activity [5]: Non-toxic; Activity [6]: Non-toxic; Activity [7]: inactive
7 | CNC1=NC(=O)C(C(C)c2cn(C(=O)OCC(C)(C)N3CCOCC3)c3ccccc23)S1 (racemic) | 5 µg/mL | 2 µg/mL | 26 mm | 24 mm | 100 µg/mL | 30 µg/mL | –
8 | CNC1=NC(=O)C(C(C)c2cn(C(=O)c3ccccc3C(=O)[O-])c3ccccc23)S1.[Na+] (racemic) | – | – | – | – | – | – | solubility [1]: soluble; Stability [8]: Stable
9 | CNC1=NC(=O)C(C(C)c2cn(C(=O)c3ccccc3C(=O)O)c3ccccc23)S1 (racemic) [listing 2 of 2 here] | – | – | – | – | – | – | Activity [5]: Non-toxic; Activity [6]: Non-toxic
10 | CNC1=NC(=O)C(C(C)c2cn(C(=O)OC(C)(C)CN(C)C)c3ccccc23)S1.Cl (racemic) | – | – | – | – | – | – | solubility [1]: soluble; Stability [2]: Unstable; Stability [3]: Unstable
11 | CNC1=NC(=O)C(C(C)c2cn(C(=O)OCC(C)(C)[N+](C)(C)C)c3ccccc23)S1.[I-] (racemic) | – | – | – | – | – | – | Activity [4]: inactive; Activity [5]: Non-toxic; Activity [6]: Non-toxic; Activity [7]: inactive
12 | CNC1=NC(=O)C(C(C)c2c[nH]c3ccccc23)S1 (racemic) | 5 µg/mL | 0.5 µg/mL | 30 mm | 29 mm | 30 µg/mL | 3 µg/mL | –
13 | CNC1=NC(=O)C(C(C)c2cn(C(=O)OCC(C)(C)N(C)C)c3ccccc23)S1 (racemic) [listing 1 of 2 here] | – | – | – | – | – | – | Activity [15]: Active
14 | CNC1=NC(=O)C(C(C)c2cn(C(=O)OC(C)CN(C)C)c3ccccc23)S1 (racemic) | 20 µg/mL | 0.5 µg/mL | 31 mm | 25 mm | 100 µg/mL | 10 µg/mL | –
15 | CNC1=NC(=O)C(C(C)c2cn(C(=O)CCCC(=O)[O-])c3ccccc23)S1.[Na+] (racemic) | – | – | – | – | – | – | solubility [1]: soluble; Stability [8]: Stable
16 | CNC1=NC(=O)C(C(C)c2cn(C(=O)OCc3ccccc3)c3ccccc23)S1 (racemic) | – | – | – | – | – | – | Activity [4]: inactive; Activity [5]: Non-toxic; Activity [6]: Non-toxic; Activity [7]: inactive
17 | CNC1=NC(=O)C(C(C)c2cn(C(=O)CCCC(=O)O)c3ccccc23)S1 (racemic) | 10 µg/mL | 5 µg/mL | 24 mm | 20 mm | > 100 µg/mL | 100 µg/mL | –
18 | OC(c1ccccc1)c1nc2ccccc2[nH]1 (stereo not given) | 20 µg/mL | – | – | 25 mm | > 100 µg/mL | – | –
19 | CCSC(=O)n1cc(C(C)C2SC(NC)=NC2=O)c2ccccc21 (racemic) | – | – | – | – | – | – | Activity [4]: inactive; Activity [5]: Non-toxic; Activity [6]: Non-toxic; Activity [7]: inactive
20 | CNC1=NC(=O)C(C(C)c2cn(C(=O)OC(C)(C)CN(C)C)c3ccccc23)S1 (racemic) | 5 µg/mL | 0.3 µg/mL | 25 mm | 21 mm | 30 µg/mL | 3 µg/mL | –
21 | CNC1=NC(=O)C(C(C)c2cn(C(=O)OCC(C)(C)N(C)C)c3ccccc23)S1 (racemic) [listing 2 of 2 here] | 20 µg/mL | 0.3 µg/mL | 30 mm | 35 mm | 100 µg/mL | 3 µg/mL | –
22 | CNC1=NC(=O)C(C(C)c2cn(C(=O)CCC(=O)O)c3ccccc23)S1 (racemic) | 100 µg/mL | >100 µg/mL | 0 mm | 0 mm | > 100 µg/mL | > 100 µg/mL | –
